Measured values taken from ChEMBL document CHEMBL2331458, “Examination of the mode of action of the almiramide family of natural products against the kinetoplastid parasite Trypanosoma brucei” (J Nat Prod, 2013).
The source made the active and inactive calls. The calls are words filed in the database; no cut-off is given here. Starred links: 1 amine or outer side, 2 acyl side, 3 side chain; linkers in the order of their positions; H or OH if unused. Non-standard residues stand in square brackets, D forms with d. Residues, ends and D or L forms follow the SMILES beside them. *: point of attachment. NH(CH2CH2O)2CH2CH2NHBiotin = O=C(CCCC[C@@H]1SC[C@@H]2NC(=O)N[C@@H]21)NCCOCCOCCN*; Octanoyl(2R-Me,7,8-dehydro) = C=CCCCC[C@@H](C)C(=O)*; Oct7ynoyl(2R-Me) = C#CCCCC[C@@H](C)C(=O)*; X2 = CN(C)c1ccc2c(CC(=O)*)cc(=O)oc2c1; NMeAEEA = CN(CCOCCOCC(=O)[*:2])[*:1]; Ethylenediamine = C(CN[*:2])N[*:1]; NMeF = CN[C@@H](Cc1ccccc1)C(=O)O; X4 = CC(=O)CCCC[C@@H](C)C(=O)*; Oct(7)enoyl = C=CCCCCCC(=O)*; Oct(7)ynoyl = C#CCCCCCC(=O)*; NMeV = CN[C@H](C(=O)O)C(C)C; Hept6ynoyl = C#CCCCCC(=O)*; X5 = COC(=O)CCCCCCCCN(C)*; NMeA = CN[C@@H](C)C(=O)O; X6 = COC(=O)COCCOCCN(C)*; X3 = C=CCCCCC(=O)*

Experiments:
[1] = Drug uptake in neomycin-untreated zebrafish embryo neuromast at 250 uM after 3 hrs by confocal microscopic analysis; format: ADME, tissue-based, Danio rerio; conditions: in vivo
Summary of the method: (§1)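 Zebrafish embryos were pretreated 1 h with neomycin 500 µM or with medium only. Both groups were then exposed to fluorescent probe (250 µM), fluorophore control (250 µM) or no compound for 3 h, and localization was imaged by confocal microscopy.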

[2] = Drug uptake in 120 hrs post fertilized zebrafish embryo intestinal tract at 1 to 270 uM after 3 hrs by confocal microscopic analysis; format: ADME, Danio rerio; conditions: in vivo
Summary of the method: (§2)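 Zebrafish embryos at 48 and 120 h post fertilization were incubated with fluorescent probe or fluorophore control in methylene blue-free egg water at 270, 90, 30 and 0 µM, three embryos per treatment. Localization was imaged by confocal microscopy after 3 h.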

Danio rerio [3] = species: Danio rerio; test: Drug uptake in 48 hrs post fertilized zebrafish embryo lateral line at 1 to 270 uM after 3 hrs by confocal microscopic analysis; format: ADME, organism-based; conditions: in vivo; summary of the method: as §2
[4] = test system: Trypanosoma brucei brucei; test: Antiparasitic activity against Trypanosoma brucei brucei 427-221 assessed as growth inhibition up to 50 uM after 48 hrs by cellTiter-Glo assay; format: functional, organism-based
Summary of the method: (§3)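 T. b. brucei 427-221 was grown at 37 °C and 5% CO2 in HMI-9 with 10% FBS, 10% Serum Plus and penicillin/streptomycin, then seeded at 2×10^4/mL. Compounds were serially diluted in DMSO (1% final) and exposed for 48 h. Viability was read by CellTiter-Glo ATP luminescence. Percent inhibition was normalized to thimerosal (2 µM final) and DMSO controls, and IC50 was derived by curve fitting.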

[5] = Selectivity index, ratio of LD50 for african green monkey Vero cells to IC50 for Trypanosoma brucei brucei 427-221; format: toxicity, cell-based; conditions: read-out: Ratio LD50/IC50
[6] = test system: Trypanosoma brucei brucei; test: Antiparasitic activity against Trypanosoma brucei brucei 427-221 assessed as growth inhibition after 48 hrs by cellTiter-Glo assay; format: functional, organism-based; conditions: 427-221, 48 h; summary of the method: as §3
[7] = Cytotoxicity against african green monkey Vero cells; format: cell-based; conditions: chlorocebus sabaeus, read-out: LD50 (the source's name)
Leishmania donovani = test: Antiparasitic activity against Leishmania donovani assessed as growth inhibition; format: functional, organism-based
[8] = Toxicity in 48 hrs post fertilized zebrafish embryo assessed as survival after 24 hrs by inverted microscopic analysis; format: organism-based, Danio rerio; conditions: in vivo, read-out: MTD
[9] = Drug uptake in neomycin-treated zebrafish embryo neuromast at 250 uM after 3 hrs by confocal microscopic analysis; format: ADME, tissue-based, Danio rerio; conditions: in vivo; summary of the method: as §1
Danio rerio [10] = species: Danio rerio; test: Drug uptake in 120 hrs post fertilized zebrafish embryo lateral line at 250 to 500 uM after 3 hrs by confocal microscopic analysis; format: ADME, organism-based; conditions: in vivo
Trypanosoma brucei = test: Antiparasitic activity against Trypanosoma brucei assessed as growth inhibition; format: functional, organism-based; summary of the method: as §3

With `CN(C)c1ccc2c(CC(=O)NCCNC(=O)CCc3ccccc3)cc(=O)oc2c1` the Drug uptake [1] was “Not Active”, the Drug uptake [2] was “Active” and the Drug uptake (Danio rerio [3]) was “Active”.
For `Cc1cc(C)n2c1C=C1C=CC(CCC(=O)NCCNC(=O)CCc3ccccc3)=[N+]1[B-]2(F)F`, the Activity [4] was “inactive”.
`C#CCCCCC(=O)N(C)[C@H](C(=O)N(C)[C@H](C(=O)N(C)[C@H](C(=O)N(C)[C@@H](C)C(=O)N(C)[C@@H](Cc1ccccc1)C(=O)N(C)C)C(C)C)C(C)C)C(C)C` (Hept6ynoyl-[NMeV][NMeV][NMeV][NMeA][NMeF]-NMe2) gave a selectivity ratio [5] of 120, an IC50 [6] of 1.3 µM and a CC50 [7] of 156 µM.
In the case of `C#CCCCCC(=O)N(C)[C@H](C(=O)N(C)[C@H](C(=O)N(C)[C@H](C(=O)N(C)[C@@H](C)C(=O)N(C)[C@@H](Cc1ccccc1)C(=O)O)C(C)C)C(C)C)C(C)C` (Hept6ynoyl-[NMeV][NMeV][NMeV][NMeA][NMeF]-OH), the IC50 [6] is reported as greater than 13.7 µM and the CC50 [7] is reported as 281 µM.
Molecule `C#CCCCCC(=O)N(C)[C@H](C(=O)N(C)[C@H](C(=O)N(C)[C@H](C(=O)N(C)[C@@H](C)C(=O)N(C)[C@@H](Cc1ccccc1)C(=O)OC)C(C)C)C(C)C)C(C)C` (Hept6ynoyl-[NMeV][NMeV][NMeV][NMeA][NMeF]-OMe) has a selectivity ratio [5] of 69, an IC50 [6] of 0.6 µM and a CC50 [7] of 41.4 µM.
`C=CCCCCC(=O)N(C)[C@H](C(=O)N(C)[C@H](C(=O)N(C)[C@H](C(=O)N(C)[C@@H](C)C(=O)N(C)[C@@H](Cc1ccccc1)C(=O)N(C)C)C(C)C)C(C)C)C(C)C` (X3-[NMeV][NMeV][NMeV][NMeA][NMeF]-NMe2) showed a selectivity ratio [5] of 160, an IC50 [6] of 0.6 µM and a CC50 [7] of 93.1 µM. It also gave an IC50 (Leishmania donovani) of 6.7 µM.
`C=CCCCCC(=O)N(C)[C@H](C(=O)N(C)[C@H](C(=O)N(C)[C@H](C(=O)N(C)[C@@H](C)C(=O)N(C)[C@@H](Cc1ccccc1)C(=O)O)C(C)C)C(C)C)C(C)C` (X3-[NMeV][NMeV][NMeV][NMeA][NMeF]-OH) gave a selectivity ratio [5] greater than 27, an IC50 [6] of 2.6 µM and a CC50 [7] greater than 70 µM.
`C=CCCCCC(=O)N(C)[C@H](C(=O)N(C)[C@H](C(=O)N(C)[C@H](C(=O)N(C)[C@@H](C)C(=O)N(C)[C@@H](Cc1ccccc1)C(=O)OC)C(C)C)C(C)C)C(C)C` (X3-[NMeV][NMeV][NMeV][NMeA][NMeF]-OMe) showed a selectivity ratio [5] of 41, an IC50 [6] of 0.6 µM and a CC50 [7] of 24.7 µM.
Work on `C=CCCCCCC(=O)N(C)[C@H](C(=O)N(C)[C@H](C(=O)N(C)[C@H](C(=O)N(C)[C@@H](C)C(=O)N(C)[C@@H](Cc1ccccc1)C(=O)N(C)C)C(C)C)C(C)C)C(C)C` ({Oct(7)enoyl}-[NMeV][NMeV][NMeV][NMeA][NMeF]-NMe2) yielded a selectivity ratio [5] of 40, an IC50 [6] of 0.6 µM and a CC50 [7] of 23.8 µM. For the same molecule, the IC50 (Leishmania donovani) was 2.7 µM.
`C=CCCCCCC(=O)N(C)[C@H](C(=O)N(C)[C@H](C(=O)N(C)[C@H](C(=O)N(C)[C@@H](C)C(=O)N(C)[C@@H](Cc1ccccc1)C(=O)O)C(C)C)C(C)C)C(C)C` ({Oct(7)enoyl}-[NMeV][NMeV][NMeV][NMeA][NMeF]-OH) gave an IC50 [6] greater than 13.7 µM and a CC50 [7] of 192 µM.
In the case of `C=CCCCCCC(=O)N(C)[C@H](C(=O)N(C)[C@H](C(=O)N(C)[C@H](C(=O)N(C)[C@@H](C)C(=O)N(C)[C@@H](Cc1ccccc1)C(=O)OC)C(C)C)C(C)C)C(C)C` ({Oct(7)enoyl}-[NMeV][NMeV][NMeV][NMeA][NMeF]-OMe), the selectivity ratio [5] is reported as 47, the IC50 [6] is reported as 0.4 µM and the CC50 [7] is reported as 18.8 µM. It also gave an MNTC at 24 h [8] of 168 µM.
With `C=CCCCCCC(=O)N(C)[C@H](C(=O)N(C)[C@H](C(=O)N(C)[C@H](C(=O)N(C)[C@@H](C)C(=O)N(C)[C@@H](Cc1ccccc1)C(=O)N(C)CCCCCCCCC(=O)OC)C(C)C)C(C)C)C(C)C` ({Oct(7)enoyl}-[NMeV][NMeV][NMeV][NMeA][NMeF]-X5) the IC50 [6] was 0.7 µM.
For `C=CCCCCCC(=O)N(C)[C@H](C(=O)N(C)[C@H](C(=O)N(C)[C@H](C(=O)N(C)[C@@H](C)C(=O)N(C)[C@@H](Cc1ccccc1)C(=O)N(C)CCOCCOCC(=O)OC)C(C)C)C(C)C)C(C)C` ({Oct(7)enoyl}-[NMeV][NMeV][NMeV][NMeA][NMeF]-X6), the IC50 [6] was 3.5 µM.
Work on `C=CCCCCCC(=O)N(C)[C@H](C(=O)N(C)[C@H](C(=O)N(C)[C@H](C(=O)N(C)[C@@H](C)C(=O)N(C)[C@@H](Cc1ccccc1)C(=O)NCCOCCOCCNC(=O)CCCC[C@@H]1SC[C@@H]2NC(=O)N[C@@H]21)C(C)C)C(C)C)C(C)C` ({Oct(7)enoyl}-[NMeV][NMeV][NMeV][NMeA][NMeF]-{NH(CH2CH2O)2CH2CH2NHBiotin}) yielded an IC50 (Leishmania donovani) of 9.9 µM.
With `C=CCCCCCC(=O)N(C)[C@H](C(=O)N(C)[C@H](C(=O)N(C)[C@H](C(=O)N(C)[C@@H](C)C(=O)N(C)[C@@H](Cc1ccccc1)C(=O)N(C)CCOCCOCC(=O)NCCNC(=O)Cc1cc(=O)oc2cc(N(C)C)ccc12)C(C)C)C(C)C)C(C)C` ({Oct(7)enoyl}-[NMeV][NMeV][NMeV][NMeA][NMeF][NMeAEEA]-{Ethylenediamine-X2}) the Drug uptake [1] was “Active”, the Drug uptake [9] was “Not Active” and the Drug uptake (Danio rerio [10]) was “Active”. For the same molecule, the Drug uptake [2] was “Active” and the Drug uptake (Danio rerio [3]) was “Active”.
With `C#CCCCCCC(=O)N(C)[C@H](C(=O)N(C)[C@H](C(=O)N(C)[C@H](C(=O)N(C)[C@@H](C)C(=O)N(C)[C@@H](Cc1ccccc1)C(=O)N(C)C)C(C)C)C(C)C)C(C)C` ({Oct(7)ynoyl}-[NMeV][NMeV][NMeV][NMeA][NMeF]-NMe2) the selectivity ratio [5] was 270, the IC50 [6] was 0.6 µM and the CC50 [7] was 159 µM.
`C#CCCCCCC(=O)N(C)[C@H](C(=O)N(C)[C@H](C(=O)N(C)[C@H](C(=O)N(C)[C@@H](C)C(=O)N(C)[C@@H](Cc1ccccc1)C(=O)O)C(C)C)C(C)C)C(C)C` ({Oct(7)ynoyl}-[NMeV][NMeV][NMeV][NMeA][NMeF]-OH) showed a selectivity ratio [5] greater than 6.7, an IC50 [6] of 10.3 µM and a CC50 [7] greater than 68.9 µM.
In the case of `C#CCCCCCC(=O)N(C)[C@H](C(=O)N(C)[C@H](C(=O)N(C)[C@H](C(=O)N(C)[C@@H](C)C(=O)N(C)[C@@H](Cc1ccccc1)C(=O)OC)C(C)C)C(C)C)C(C)C` ({Oct(7)ynoyl}-[NMeV][NMeV][NMeV][NMeA][NMeF]-OMe), the selectivity ratio [5] is reported as 45, the IC50 [6] is reported as 0.6 µM and the CC50 [7] is reported as 27 µM.
`CC(=O)CCCC[C@@H](C)C(=O)N(C)[C@H](C(=O)N(C)[C@H](C(=O)N[C@H](C(=O)N(C)[C@@H](C)C(=O)N(C)[C@@H](Cc1ccccc1)C(N)=O)C(C)C)C(C)C)C(C)C` [ALMIRAMIDE A] (X4-[NMeV][NMeV]V[NMeA][NMeF]-NH2) showed a CC50 [7] of 113 µM.
Work on `C#CCCCC[C@@H](C)C(=O)N(C)[C@H](C(=O)N(C)[C@H](C(=O)N[C@H](C(=O)N(C)[C@@H](C)C(=O)N(C)[C@@H](Cc1ccccc1)C(N)=O)C(C)C)C(C)C)C(C)C` [ALMIRAMIDE B] ({Oct7ynoyl(2R-Me)}-[NMeV][NMeV]V[NMeA][NMeF]-NH2) yielded a selectivity ratio [5] of 8.7, an IC50 [6] of 6 µM and a CC50 [7] of 52.3 µM.
Molecule `C=CCCCC[C@@H](C)C(=O)N(C)[C@H](C(=O)N(C)[C@H](C(=O)N[C@H](C(=O)N(C)[C@@H](C)C(=O)N(C)[C@@H](Cc1ccccc1)C(N)=O)C(C)C)C(C)C)C(C)C` [ALMIRAMIDE C] ({Octanoyl(2R-Me,7,8-dehydro)}-[NMeV][NMeV]V[NMeA][NMeF]-NH2) has a selectivity ratio [5] of 11, an IC50 [6] of 3 µM and a CC50 [7] of 33.1 µM.
Molecule `NCCCC(N)(C(=O)O)C(F)F` (stereo not given) [EFLORNITHINE] has an IC50 (Trypanosoma brucei) of 59 µM.
`Nc1nc(N)nc(Nc2ccc([As]3SCC(CO)S3)cc2)n1` (stereo not given) [MELARSOPROL] showed an IC50 (Trypanosoma brucei) of 0.01 µM.
`N=C(N)c1ccc(OCCCCCOc2ccc(C(=N)N)cc2)cc1` [PENTAMIDINE] showed an IC50 (Trypanosoma brucei) of 0.03 µM.
`Cc1ccc(C(=O)Nc2ccc(S(=O)(=O)O)c3cc(S(=O)(=O)O)cc(S(=O)(=O)O)c23)cc1NC(=O)c1cccc(NC(=O)Nc2cccc(C(=O)Nc3cc(C(=O)Nc4ccc(S(=O)(=O)O)c5cc(S(=O)(=O)O)cc(S(=O)(=O)O)c45)ccc3C)c2)c1` [SURAMIN] gave an IC50 (Trypanosoma brucei) of 1.4 µM.
